Results from ChEMBL document CHEMBL3217692, “Synthesis and cytotoxicity evaluation of novel pyrido[3,4-d]pyrimidine derivatives as potential anticancer agents” (2012).

How the values were obtained:
Assay type in all cases: functional
MDA-MB-231 = assay: Cytotoxicity against human MDA-MB-231 cells assessed as cell growth at 10 uM after 48 hrs by sulforhodamine B assay relative to control; details: MDA-MB-231, 48 h, read-out: Activity
Procedure, shortened: (§1)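 Adherent cells were grown in RPMI 1640 with 5% FBS and 2 mM L-glutamine, seeded at 5000–40 000 cells/well by doubling time, and held 24 h at 37 °C, 5% CO2 before drug. Time-zero plates were TCA-fixed. Compound in DMSO, single dose 10 μM, 48 h. Cells were fixed with cold TCA (final 10%, 60 min, 4 °C) and stained with 0.4% SRB. Bound dye was dissolved in 10 mM Tris base and read at 515 nm. Percent growth was derived from time-zero, control and treated absorbances.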

MDA-MB-468 = assay: Cytotoxicity against human MDA-MB-468 cells assessed as cell growth at 10 uM after 48 hrs by sulforhodamine B assay relative to control; details: MDA-MB-468, 48 h, read-out: Activity; procedure, shortened: as §1
COLO 205 = assay: Cytotoxicity against human COLO205 cells assessed as cell growth at 10 uM after 48 hrs by sulforhodamine B assay relative to control; details: COLO 205, 48 h, read-out: Activity; procedure, shortened: as §1
SNB-75 = assay: Cytotoxicity against human SNB75 cells assessed as cell growth at 10 uM after 48 hrs by sulforhodamine B assay relative to control; details: SNB-75, 48 h, read-out: Activity; procedure, shortened: as §1
RXF 393 = assay: Cytotoxicity against human RXF393 cells assessed as cell growth at 10 uM after 48 hrs by sulforhodamine B assay relative to control; details: RXF 393, 48 h, read-out: Activity; procedure, shortened: as §1
[1] = Cytotoxicity against human UACC62 cells assessed as cell growth at 10 uM after 48 hrs by sulforhodamine B assay relative to control; details: UACC-62, 48 h, read-out: Activity
Procedure, shortened: (§2)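 NCI-60 single-dose screen. Cells were grown in RPMI 1640 with 5% FBS and 2 mM L-glutamine, seeded at 5000–40 000 cells/well according to doubling time, and pre-incubated 24 h at 37 °C, 5% CO2. Time-zero plates were TCA-fixed at dosing. Compound in DMSO was given at 10 μM for 48 h. Cells were then fixed in cold TCA, stained with 0.4% SRB, solubilised in 10 mM Tris base and read at 515 nm. Growth % was calculated from time-zero, control and treated absorbances.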

SNB-19 = assay: Cytotoxicity against human SNB19 cells assessed as cell growth at 10 uM after 48 hrs by sulforhodamine B assay relative to control; details: SNB-19, 48 h, read-out: Activity; procedure, shortened: as §1
SK-OV-3 = assay: Cytotoxicity against human SKOV3 cells assessed as cell growth at 10 uM after 48 hrs by sulforhodamine B assay relative to control; details: SK-OV-3, 48 h, read-out: Activity; procedure, shortened: as §1
IGROV-1 = assay: Cytotoxicity against human IGROV1 cells assessed as cell growth at 10 uM after 48 hrs by sulforhodamine B assay relative to control; details: IGROV-1, 48 h, read-out: Activity; procedure, shortened: as §1
MCF7 = assay: Cytotoxicity against human MCF7 cells assessed as cell growth at 10 uM after 48 hrs by sulforhodamine B assay relative to control; details: MCF7, 48 h, read-out: Activity; procedure, shortened: as §1
DU-145 = assay: Cytotoxicity against human DU145 cells assessed as cell growth at 10 uM after 48 hrs by sulforhodamine B assay relative to control; details: DU-145, 48 h, read-out: Activity; procedure, shortened: as §1
M14 = assay: Cytotoxicity against human M14 cells assessed as cell growth at 10 uM after 48 hrs by sulforhodamine B assay relative to control; details: M14, 48 h, read-out: Activity; procedure, shortened: as §1
HT-29 = assay: Cytotoxicity against human HT-29 cells assessed as cell growth at 10 uM after 48 hrs by sulforhodamine B assay relative to control; details: HT-29, 48 h, read-out: Activity; procedure, shortened: as §1
[2] = Cytotoxicity against human OVCAR8 cells assessed as cell growth at 10 uM after 48 hrs by sulforhodamine B assay relative to control; details: OVCAR-8, 48 h, read-out: Activity; procedure, shortened: as §1
SF-268 = assay: Cytotoxicity against human SF268 cells assessed as cell growth at 10 uM after 48 hrs by sulforhodamine B assay relative to control; details: SF-268, 48 h, read-out: Activity; procedure, shortened: as §1
NCI-H23 = assay: Cytotoxicity against human NCI-H23 cells assessed as cell growth at 10 uM after 48 hrs by sulforhodamine B assay relative to control; details: NCI-H23, 48 h, read-out: Activity; procedure, shortened: as §1
SK-MEL-28 = assay: Cytotoxicity against human SK-MEL-28 cells assessed as cell growth at 10 uM after 48 hrs by sulforhodamine B assay relative to control; details: SK-MEL-28, 48 h, read-out: Activity; procedure, shortened: as §1
NCI-H226 = assay: Cytotoxicity against human NCI-H226 cells assessed as cell growth at 10 uM after 48 hrs by sulforhodamine B assay relative to control; details: NCI-H226, 48 h, read-out: Activity; procedure, shortened: as §1
HL-60(TB) = assay: Cytotoxicity against human HL-60(TB) cells assessed as cell growth at 10 uM after 48 hrs by sulforhodamine B assay relative to control; details: HL-60, 48 h, read-out: Activity
Procedure, shortened: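 Suspension line grown in RPMI 1640 with 5% FBS and 2 mM L-glutamine, plated at 5000–40 000 cells/well and preincubated 24 h at 37 °C, 5% CO2. Time-zero plates fixed at dosing. Single 10 μM dose in DMSO for 48 h. Settled cells fixed with TCA (final 16%), then stained with 0.4% SRB, solubilised in 10 mM Tris and read at 515 nm. Growth percentage calculated against time-zero and untreated control.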

[3] = Cytotoxicity against human UO31 cells assessed as cell growth at 10 uM after 48 hrs by sulforhodamine B assay relative to control; details: UO-31, 48 h, read-out: Activity; procedure, shortened: as §2
PC-3 = assay: Cytotoxicity against human PC3 cells assessed as cell growth at 10 uM after 48 hrs by sulforhodamine B assay relative to control; details: PC-3, 48 h, read-out: Activity; procedure, shortened: as §1
LOX IMVI = assay: Cytotoxicity against human LOXIMVI cells assessed as cell growth at 10 uM after 48 hrs by sulforhodamine B assay relative to control; details: read-out: Activity; procedure, shortened: as §1
ACHN = assay: Cytotoxicity against human ACHN cells assessed as cell growth at 10 uM after 48 hrs by sulforhodamine B assay relative to control; details: read-out: Activity; procedure, shortened: as §1
SK-MEL-2 = assay: Cytotoxicity against human SK-MEL-2 cells assessed as cell growth at 10 uM after 48 hrs by sulforhodamine B assay relative to control; details: SK-MEL-2, 48 h, read-out: Activity; procedure, shortened: as §1
[4] = Cytotoxicity against human OVCAR3 cells assessed as cell growth at 10 uM after 48 hrs by sulforhodamine B assay relative to control; details: OVCAR-3, 48 h, read-out: Activity; procedure, shortened: as §1
SF-539 = assay: Cytotoxicity against human SF539 cells assessed as cell growth at 10 uM after 48 hrs by sulforhodamine B assay relative to control; details: SF-539, 48 h, read-out: Activity; procedure, shortened: as §1
786-0 = assay: Cytotoxicity against human 786-0 cells assessed as cell growth at 10 uM after 48 hrs by sulforhodamine B assay relative to control; details: 786-0, 48 h, read-out: Activity; procedure, shortened: as §1

Compound COc1nccc2c(-c3cccc(F)c3)nc(N)nc12 has a growth at 10 µM (MDA-MB-231) of 107%, a growth at 10 µM (MDA-MB-468) of 28.6% and a growth at 10 µM (COLO 205) of 109%. The growth at 10 µM (SNB-75) was 91.1%, the growth at 10 µM (RXF 393) was 101% and the growth at 10 µM [1] was 101%. For the same compound, the growth at 10 µM (SNB-19) was 107%, the growth at 10 µM (SK-OV-3) was 105% and the growth at 10 µM (IGROV-1) was 117%. The growth at 10 µM (MCF7) was 39.2%, the growth at 10 µM (DU-145) was 110% and the growth at 10 µM (M14) was 118%. For the same compound, the growth at 10 µM (HT-29) was 96.4%, the growth at 10 µM [2] was 85.6% and the growth at 10 µM (SF-268) was 108%. The growth at 10 µM (NCI-H23) was 104%, the growth at 10 µM (SK-MEL-28) was 97% and the growth at 10 µM (NCI-H226) was 98.2%. For the same compound, the growth at 10 µM (HL-60(TB)) was 92.5%, the growth at 10 µM [3] was 109% and the growth at 10 µM (PC-3) was 93%. It also gave a growth at 10 µM (LOX IMVI) of 101%, a growth at 10 µM (ACHN) of 99.7% and a growth at 10 µM (SK-MEL-2) of 89.5%. The growth at 10 µM [4] was 107%, the growth at 10 µM (SF-539) was 97.2% and the growth at 10 µM (786-0) was 100%.
